Reference: ChEMBL document CHEMBL1157892, “Cucurbitacin E as a new inhibitor of cofilin phosphorylation in human leukemia U937 cells” (Bioorg Med Chem Lett, 2010)
Calls of active or inactive are those of the source. The calls are words filed in the database; no cut-off is given here.

How the values were obtained:
[1] = target: Signal transducer and activator of transcription 3 (Homo sapiens) (UniProt P40763); experiment: Inhibition of STAT3 phosphorylation in human U937 cells at 10 uM after 24 hrs by Western blotting; type: cell-based; conditions: U-937
How it was run: (§1)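 U937 cells at 5.0 × 10⁴ cells/mL treated 24 h and lysed with phosphatase and protease inhibitors. 60 µg protein per lane run on 10% SDS–PAGE. Western blots probed with rabbit anti-phospho-STAT3 and anti-STAT3 (1:1000), then HRP anti-rabbit (1:5000), with ECL detection.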

[2] = target: Signal transducer and activator of transcription 3 (Homo sapiens) (UniProt P40763); experiment: Inhibition of STAT3 phosphorylation in human U937 cells at 100 uM after 24 hrs by Western blotting; type: cell-based; conditions: U-937; how it was run: as §1
Cofilin-1 (Homo sapiens) = Cofilin-1 (Homo sapiens) (UniProt P23528); experiment: Inhibition of cofilin phosphorylation in human U937 cells after 24 hrs by Western blotting; type: cell-based; conditions: U-937
How it was run: (§2)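 U937 cells at 5.0 × 10⁴ cells/mL treated 24 h, then lysed with phosphatase and protease inhibitors. Equal protein loaded on SDS–PAGE. Blots probed 1 h with rabbit antibodies (1:1000) to phospho-cofilin, phospho-LIMK1/2, cofilin and β-actin in T-TBS. Detection with HRP anti-rabbit (1:5000) and ECL.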

U-937 [3] = experiment: Cell cycle arrest in human U937 cells assessed as reduction of cell population at S phase at 100 nM after 24 hrs using propidium iodide staining by flow cytometry relative to control; type: functional; set-up: scale not given: the % may be the effect or the level left
How it was run: (§3)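 U937 cells at 5.0 × 10⁴ cells/mL treated 24 h, pelleted, fixed in ice-cold ethanol overnight at −20 °C, treated with DNase-free RNase (0.25 mg/mL) at 37 °C for 30 min, then stained with propidium iodide. DNA content read by flow cytometry, 20,000 cells per sample. G0/G1, S and G2/M fractions compared with untreated control.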

HL-60 = experiment: Cytotoxicity against human HL60 cells after 72 hrs by WST-8 assay; type: functional, cell-based; conditions: HL-60, 72 h
How it was run: (§4)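 Cells seeded at 5.0 × 10³ cells/100 µL/well in RPMI-1640 and exposed to compounds for 68 h. WST-8 was then added for a further 4 h. Formazan absorbance read at 450 nm (reference 655 nm). Percent inhibition calculated and IC50 read graphically from the curve.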

HT-1080 [4] = experiment: Cytotoxicity against human HT1080 cells after 72 hrs by WST-8 assay; type: functional, cell-based; conditions: HT-1080, 72 h; how it was run: as §4
U-937 [5] = experiment: Cell cycle arrest in human U937 cells assessed as reduction of cell population at G0/G1 phase at 100 nM after 24 hrs using propidium iodide staining by flow cytometry relative to control; type: functional; set-up: scale not given: the % may be the effect or the level left; how it was run: as §3
[6] = target: T1, LIM domain kinase 1/2 (Homo sapiens) (UniProt P53671+P53667); experiment: Inhibition of LIMK1/2 phosphorylation in human U937 cells at 0.1 to 100 nM after 24 hrs by Western blotting; type: cell-based; conditions: U-937; how it was run: as §2
U-937 [7] = experiment: Cytotoxicity against human U937 cells after 72 hrs by WST-8 assay; type: functional, cell-based; conditions: U-937, 72 h; how it was run: as §4
HT-1080 [8] = experiment: Decrease of F to G actin ratio in human HT1080 cells at 100 nM after 24 hrs; type: functional, cell-based
How it was run: (§5)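 HT1080 cells seeded at 1.0 × 10⁴ cells/100 µL/well and treated 24 h at 37 °C. Cells fixed in 4% formaldehyde, permeabilized with cold methanol and blocked. F-actin stained with Alexa 350 phalloidin and G-actin with Alexa 488 DNase I, each 15 min at rt in the dark. Fluorescence read at ex 355/em 405 and ex 480/em 520 nm. Results are mean of n = 4; Dunnett's test against control.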

U-937 [9] = experiment: Cell cycle arrest in human U937 cells assessed as increase of cell population at G2/M phase at 100 nM after 24 hrs using propidium iodide staining by flow cytometry relative to control; type: functional; how it was run: as §3
[10] = target: T1, LIM domain kinase 1/2 (Homo sapiens); experiment: Inhibition of LIMK1/2 phosphorylation in human U937 cells at 0.1 to 1000 nM after 24 hrs by Western blotting; type: cell-based; conditions: U-937; how it was run: as §2
HT-1080 [11] = experiment: Decrease of F to G actin ratio in human HT1080 cells at 1000 nM after 24 hrs; type: functional, cell-based; how it was run: as §5

Sequence of Signal transducer and activator of transcription 3 (Homo sapiens) (P40763 whole entry): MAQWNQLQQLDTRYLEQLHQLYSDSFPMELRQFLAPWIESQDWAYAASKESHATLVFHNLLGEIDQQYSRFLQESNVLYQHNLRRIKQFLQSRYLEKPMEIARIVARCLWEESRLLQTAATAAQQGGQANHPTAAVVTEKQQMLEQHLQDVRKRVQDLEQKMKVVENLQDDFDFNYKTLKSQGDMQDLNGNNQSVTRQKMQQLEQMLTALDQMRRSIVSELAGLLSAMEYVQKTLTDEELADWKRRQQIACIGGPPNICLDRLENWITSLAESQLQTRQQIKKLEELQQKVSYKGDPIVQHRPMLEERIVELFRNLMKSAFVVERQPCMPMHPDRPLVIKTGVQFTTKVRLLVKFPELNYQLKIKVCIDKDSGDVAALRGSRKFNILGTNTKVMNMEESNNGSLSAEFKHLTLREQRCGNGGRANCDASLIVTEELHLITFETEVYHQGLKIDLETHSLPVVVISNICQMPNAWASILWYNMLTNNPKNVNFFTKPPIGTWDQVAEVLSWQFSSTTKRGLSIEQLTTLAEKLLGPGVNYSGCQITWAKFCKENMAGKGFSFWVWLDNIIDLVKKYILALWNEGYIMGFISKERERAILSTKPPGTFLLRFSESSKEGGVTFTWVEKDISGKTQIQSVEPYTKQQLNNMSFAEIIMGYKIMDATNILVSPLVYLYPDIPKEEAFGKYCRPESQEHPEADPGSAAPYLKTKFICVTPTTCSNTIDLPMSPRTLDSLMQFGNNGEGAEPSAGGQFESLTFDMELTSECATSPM
T1 sequence (P53667 whole entry, looked up, the tested form may be a part): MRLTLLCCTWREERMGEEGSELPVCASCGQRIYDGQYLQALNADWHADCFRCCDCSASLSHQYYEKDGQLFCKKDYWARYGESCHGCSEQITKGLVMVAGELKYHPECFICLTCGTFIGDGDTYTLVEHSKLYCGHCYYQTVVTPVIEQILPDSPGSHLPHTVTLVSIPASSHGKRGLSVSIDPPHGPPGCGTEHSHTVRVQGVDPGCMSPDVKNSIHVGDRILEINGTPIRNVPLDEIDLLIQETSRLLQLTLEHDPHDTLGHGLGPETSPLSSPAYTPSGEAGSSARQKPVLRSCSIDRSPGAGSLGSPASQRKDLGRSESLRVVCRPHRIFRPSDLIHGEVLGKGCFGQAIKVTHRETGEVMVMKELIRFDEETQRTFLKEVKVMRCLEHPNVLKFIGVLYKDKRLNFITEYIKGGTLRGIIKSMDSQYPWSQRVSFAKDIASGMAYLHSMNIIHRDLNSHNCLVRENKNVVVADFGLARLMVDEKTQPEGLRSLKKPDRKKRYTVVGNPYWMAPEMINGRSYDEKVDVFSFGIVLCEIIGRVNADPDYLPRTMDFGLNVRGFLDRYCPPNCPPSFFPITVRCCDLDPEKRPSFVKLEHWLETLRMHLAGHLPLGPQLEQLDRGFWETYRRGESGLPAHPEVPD
T1 sequence (P53671 whole entry, looked up, the tested form may be a part): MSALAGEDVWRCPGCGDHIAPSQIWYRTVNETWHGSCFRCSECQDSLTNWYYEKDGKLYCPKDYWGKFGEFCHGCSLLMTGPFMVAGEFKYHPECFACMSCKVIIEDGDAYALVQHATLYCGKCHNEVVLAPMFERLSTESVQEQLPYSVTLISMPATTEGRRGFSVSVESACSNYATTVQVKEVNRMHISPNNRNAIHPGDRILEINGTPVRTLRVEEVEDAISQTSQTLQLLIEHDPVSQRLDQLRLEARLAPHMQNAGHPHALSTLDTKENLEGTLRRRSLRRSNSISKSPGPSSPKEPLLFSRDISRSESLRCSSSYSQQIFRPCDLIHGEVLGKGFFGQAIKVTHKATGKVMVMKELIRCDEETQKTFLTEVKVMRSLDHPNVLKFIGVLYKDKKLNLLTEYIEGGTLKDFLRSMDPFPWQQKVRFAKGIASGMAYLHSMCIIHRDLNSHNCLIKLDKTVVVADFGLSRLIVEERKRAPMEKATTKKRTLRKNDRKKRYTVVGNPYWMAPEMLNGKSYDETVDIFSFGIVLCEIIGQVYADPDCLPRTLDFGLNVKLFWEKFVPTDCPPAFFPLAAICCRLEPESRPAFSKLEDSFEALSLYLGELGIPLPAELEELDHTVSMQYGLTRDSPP
Sequence of Cofilin-1 (Homo sapiens) (P23528 whole entry): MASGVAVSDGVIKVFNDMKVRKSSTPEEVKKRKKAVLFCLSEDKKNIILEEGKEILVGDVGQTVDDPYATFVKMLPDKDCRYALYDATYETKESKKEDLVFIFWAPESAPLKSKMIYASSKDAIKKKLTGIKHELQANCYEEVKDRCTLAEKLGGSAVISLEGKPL

Structure (SMILES)	Activity [1]	Activity [2]	Activity (Cofilin-1 (Homo sapiens))	Activity (U-937 [3])	IC50 (HL-60)	IC50 (HT-1080 [4])	Activity (U-937 [5])	Activity [6]	IC50 (U-937 [7])	Activity (HT-1080 [8])	Activity (U-937 [9])	Activity [10]	Activity (HT-1080 [11])
CC(=O)OC(C)(C)/C=C/C(=O)[C@](C)(O)[C@H]1[C@H](O)C[C@@]2(C)[C@@H]3CC=C4[C@H](C[C@H](O)C(=O)C4(C)C)[C@]3(C)C(=O)C[C@]12C	inactive	Active											
CC(=O)OC(C)(C)/C=C/C(=O)[C@](C)(O)[C@H]1[C@H](O)C[C@@]2(C)[C@@H]3CC=C4[C@@H](C=C(O)C(=O)C4(C)C)[C@]3(C)C(=O)C[C@]12C [CUCURBITACIN E]	inactive		Dose-dependent effect	28.1%	18 nM	40 nM	37.7%	inactive	16 nM	Active	34.2%		
CC(C)(O)/C=C/C(=O)[C@](C)(O)[C@H]1[C@H](O)C[C@@]2(C)[C@@H]3CC=C4[C@@H](C=C(O)C(=O)C4(C)C)[C@]3(C)C(=O)C[C@]12C [CUCURBITACIN I]			Dose-dependent effect					inactive				inactive	Active
